Hep lipid drop: inhibitors of hepatocyte lipid droplet formation, primary screen, imaging, high-throughput imaging, BODIPY stain; AML12 mouse hepatocytes, oleate lipid droplets; inhibition, % at 6.5 µM; actives 0.4% (n = 240,000);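 active = lipid droplet intensity inhibited by at least 50%, with more than 500 cells counted; inconclusive = wells with under 300 cells, treated as cytotoxic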
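Test system: AML12 hepatocytes (mouse); reagent: oleate loading, 100 µM; dosing: one dose, 6.5 µM compound; incubation: overnight exposure; signal: fluorescence imaging, 20x objective, two fields per well; read-out basis: % inhibition of corrected integrated BODIPY droplet signal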
SR-BI uptake up: activators of SR-BI mediated DiI-HDL uptake, primary screen, ldlA[mSR-BI] CHO cells, DiI fluorescence; 3 h; 100 = double the neutral-control signal; activation, % at 12.5 µM; actives 0.096% (n = 320,000); AID 504775, 2011;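 active = mean replicate activation of at least 60% and every replicate at or above 60%; inconclusive = mean or all-replicate condition met, but not both; inactive = mean below 60% and not all replicates reaching 60%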;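 note: 0% = median plate neutral-control signal and 100% = twice that signal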
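Material: SR-BI-overexpressing, LDLR-lacking CHO cells | Dosing: Single compound concentration, delivered by pin transfer | Probe or stimulus: Labelled HDL, 10 µg/mL | Signal: Bottom-read cell fluorescence after medium removal, ex 550/em 595 nm | Schedule: 3 h, 37 °C | Evaluation: HDL uptake via cellular fluorescence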
TLR9-MyD88 inh: inhibitors of TLR9-MyD88 association in cells, primary screen, cell-based, CHO, BLA complementation, fluorescence; Toll-like receptor 9 (Homo sapiens) + Myeloid differentiation primary response protein …; CCF4 FRET ratio; inhibition, % at 4.98 µM; actives 0.21% (n = 340,000); AID 504734, 2011;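 active = inhibition above the mean over all tested compounds plus 3 SD, cut at about 21% in these data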;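 note: 0% = DMSO only wells and 100% = clavulanate BLA inhibitor control wells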
NOD2-RIPK2 inh: NOD2-RIPK2 binding disruptors in cells, primary screen, fluorescence, CHO cells, BLA complementation. Receptor-interacting serine/threonine-protein kinase 2 (Homo sapiens), O43353. CCF4 ratio. inhibition, % at 4.98 µM. actives 0.38% (n = 360,000); in the data active = inhibition above about 21%;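 note: 0% = vehicle only and 100% = reference blocker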
SR-BI DiI inh: inhibitors of SR-BI mediated HDL lipid uptake, primary screen, ldlA[mSR-BI] cells, fluorescence, single point. ldlA[mSR-BI] CHO cells, DiI-HDL uptake fluorescence, 3 h. actives 0.96% (n = 320,000). AID 488896, 2010. Scavenger receptor class B member 1 (Mus musculus), Q61009. inhibition, % at 12.5 µM;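 active = mean replicate inhibition of at least 70% and a set share of replicates each scoring 70 or more; inconclusive = meets just one of the two criteria; inactive = fails both criteria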;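 note: 0% = median of neutral control wells and 100% = median of positive control wells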
TLR4-MyD88 BLA: inhibitors of TLR4-MyD88 association in cells, primary screen, cell-based, HeLa CL3-4, BLA complementation, FRET ratio. Toll-like receptor 4 (Homo sapiens) + Myeloid differentiation primary response protein …. HeLa CL3-4 TLR4/MyD88 BLA complementation. inhibition, % at 8.4 µM. actives 0.18% (n = 200,000). AID 861, 2007; in the data active = inhibition above about 25%;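 note: 0% = vehicle and 100% = reference inhibitor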
Numbers without * were called inactive; u = inconclusive; x = not tested or not shown. The list is not random: actives were taken first. Their share in the collection is about 1.6%.

SMILES	Hep lipid drop	SR-BI uptake up	TLR9-MyD88 inh	NOD2-RIPK2 inh	SR-BI DiI inh	TLR4-MyD88 BLA
CC(C(=O)N1CCN(c2ccc(Cl)cc2)CC1)c1ncc(C(F)(F)F)cc1Cl (stereo unspecified)	x	-1.1	3.3	-37.3	1.1	-8.6
COCCn1c(SCC(=O)NCCCN2CCCC2=O)nc2sc3c(c2c1=O)CCCC3	x	18.3	-11.8	-2.6	-18.3	x
COc1ccc(-c2cc(C(F)(F)F)nc(SCCC(=O)N3CCCC3)n2)cc1	21.7	-59.7	9.7	-6.0	59.7	4.4
O=C(NCc1cccnc1)/C(=C/c1ccc(-c2cccc(Cl)c2)o1)S(=O)(=O)c1ccccc1	x	16.3	3.7	-26.2	-16.3	15.6
CN(C)c1ccc(/C=N/NC(=O)c2ccc(CN3CCOCC3)cc2)cc1Br	1.2	-84.3	x	-8.4	84.3*	-3.1
C#CCOCCOCCOCCNc1nc(N2CCN(C(=O)CCCCCCCCCCNC(=O)[C@H](CCCCN)n3cc(C)nn3)CC2)nc(N2CCN(C(=O)CCCCCCCCCCNC(=O)[C@@H]([C@H](C)O)n3cc(C)nn3)CC2)n1	x	6.4	0.1	6.8	-6.4	x
Cc1nn(-c2ccccc2)c(C)c1/C=N/NC(=O)c1cc(-c2ccc(Br)s2)[nH]n1	5.9	-70.5	-5.7	-5.4	70.5*	20.5
O=C(O)c1ccccc1N/N=C/C1=C(N2CCOCC2)C(=C\c2ccccc2)/CC1	2.5	-24.1	-4.3	7.7	24.1	x
COc1ccccc1C=NNC(=O)C(=O)NN=Cc1ccccc1OC	x	-18.9	-4.1	9.1	18.9	x
Cn1c(-c2cccc3ccccc23)n[nH]c1=S	8.5	10.1	-3.2	4.6	-10.1	-19.4
O=c1cc(C(F)(F)F)[nH]c(=S)n1-c1ccccc1	x	11.2	-1.9	6.0	-11.2	x
c1ccc(Nc2nc(N3CCCC3)nc(N3CCOCC3)n2)cc1	x	-65.9	3.2	-3.3	65.9	x
COc1ccc(-c2ccc(C(=O)N3CCOCC3)c3occc23)c(C)c1	x	x	x	-10.2	x	x
O=C(N/N=C/c1cc(Br)ccc1OC(=O)c1ccc(Br)cc1)c1ccncc1	-3.6	-95.9	11.9	-2.1	95.9*	x
F[B-](F)(F)c1cncc2ccccc12	x	5.4	-11.7	-26.2	-5.4	x
COc1cc(/C=C2\COC/C(=C\c3cc(OC)c(OC)c(OC)c3)C2=O)cc(OC)c1OC	-219.3	-83.3	11.6	9.8	83.3*	x
O=C(Nc1cccc(S(=O)(=O)N2CCCCC2)c1)Nc1ccc(Cl)cc1Cl	-31.6	-53.7	6.0	9.1	53.8	-12.6
CCCC(=O)Nc1ccc(C(=O)n2ccc(C)n2)cc1	2.0	-13.5	0.9	-7.4	13.5	2.7
COc1ccccc1CCC(=O)OCC(=O)NC1CC1	x	14.1	9.0	-8.7	-14.1	x
O=C(NC1CCCCC1)C(c1ccnc2ccccc12)n1c(=O)c(-c2ccco2)nc2ccccc21 (stereo unspecified)	x	x	x	-5.1	x	x
CCCC(=O)Nc1ccc(C(=O)Nc2cc(C(F)(F)F)ccc2Cl)cc1	x	-73.9	-8.0	-3.2	73.9*	-8.8
CC(C)(C)[C@@H]1CCC(=O)N(CC[C@H](Sc2ccc(Br)cc2)c2ccccc2)CC1	x	-81.9	-5.2	9.7	81.9*	x
CCN1/C(=C/c2ccc3ccccc3[n+]2CC)C=Cc2ccccc21	-151.8	-86.6	-0.3	6.7	86.6*	6.2
O=C(CN1CC[n+]2c(-c3cccs3)csc21)c1ccc(-c2ccccc2)cc1	-5.6	-76.7	-3.1	-2.8	76.7*	-25.5
CCOc1ccccc1NC(=O)C1CCCN1C(=O)c1cccs1 (stereo unspecified)	x	86.9*	-8.1	-16.0	-86.9	x
SMILES	Hep lipid drop	SR-BI uptake up	TLR9-MyD88 inh	NOD2-RIPK2 inh	SR-BI DiI inh	TLR4-MyD88 BLA
COC(=O)C1=C(C)Nc2sc(C(N)=O)c(N)c2C1c1ccncc1 (stereo unspecified)	0.5	12.2	7.8	-9.4	-12.2	7.0
COc1ccc(-c2cc(-c3ccc(O)cc3)nc(N)c2C#N)cc1	12.0	-62.0	-0.4	7.7	62.0	x
O=C(NC(=S)Nc1cccc(NC(=S)NC(=O)c2ccccc2)c1)c1ccccc1	x	-71.7	7.9	-2.4	71.7*	x
CCCNC(=O)C(CC)NC(=O)c1ccc(C#N)cc1 (stereo unspecified)	x	61.7*	1.7	-2.6	-61.7	x
CCCCNc1c(-c2ccc(SC(C)CC)c(OC)c2)nc2ccc(C)cn12 (stereo unspecified)	x	-69.1	-10.2	-3.6	69.1	x
COc1cccc(-c2nc(CS(=O)(=O)CC(=O)N3CCN(C4CCCCC4)CC3)c(C)o2)c1	-2.2	-75.1	-12.5	4.2	75.1*	-9.1
O=c1ccc(S(=O)(=O)N2CCCC2)cn1Cc1ccc(Cl)cc1Cl	x	-16.1	-0.1	-4.0	16.1	x
COc1ccc(CCn2c(C)ccc2C)cc1OC	18.3	x	x	x	x	-14.2
O=c1cc(CN2CCN(c3ccc(F)cc3)CC2)c2cc3c(cc2o1)CCCC3	x	-70.9	1.9	-7.7	70.9*	10.3
CSCCC(NC(=O)COc1ccccc1)C(=O)N1CCN(C(C)=O)CC1 (stereo unspecified)	3.2	-6.3	-6.8	1.9	6.3	x
CCOC(=O)c1ccc(-c2c(C)cc3oc(=O)cc(-c4ccccc4)c3c2C)cc1	x	-73.2	0.6	-4.6	73.2*	x
Cc1ccc(N=Nc2ccc(O)c(/C=N\NC(=O)c3ccc(N)cc3)c2)cc1C	6.3	-114.7	-8.0	-0.6	114.7*	-1.1
Cc1cc(C)cc(-n2ncc3c2CCCC3NC(=O)c2ccccc2N2CCOCC2)c1 (stereo unspecified)	-14.5	-8.0	-2.7	3.9	8.0	x
Oc1ccc(/C=N/Nc2nc(-c3ccc(Cl)cc3)cc(C(F)(F)F)n2)cc1	-8.3	-80.4	-16.8	4.0	80.4*	-2.3
COc1ccccc1N(Cc1ccccc1)S(=O)(=O)c1cccc(C(=O)NC2CC(C)(C)NC(C)(C)C2)c1	x	13.7	-6.2	-3.2	-13.7	x
CNc1sc(C(=O)c2ccc(F)cc2)c(N)c1-c1nc2ccccc2s1	7.9	-90.0	-7.2	-4.8	90.0*	-0.8
COc1ccc(OC)c(-c2c3cc(O)c(=O)cc-3oc3cc(O)c(O)cc23)c1	27.9	-91.2	14.6	6.1	91.2*	10.5
Cc1ccnc(SC2CC(=O)N(c3ccc(F)cc3)C2=O)n1 (stereo unspecified)	-4.6	343.9*	-6.6	-4.3	-343.9	x
COc1ccc(NC(=O)C(=O)NCCN2CCN(C(=O)c3ccc(C(C)(C)C)cc3)CC2)cc1	0.8	-76.8	2.9	3.7	76.8*	x

Screens as filed in PubChem BioAssay.
